Measured values taken from ChEMBL document CHEMBL4699398, “The synthesis and biological evaluation of sanguinarine derivatives as anti-non-small cell lung cancer agents” (RSC Med Chem, 2020).

Experiments:
[1] = system: NCI-H1975; test: Induction of apoptosis in human H1975 cells assessed as early apoptotic cells at 1 uM after 48 hrs by Annexin-V-FITC/7-AAD staining based flow cytometric method (reference value: 6.50 %); assay type: functional
[2] = system: NCI-H1975; test: Induction of apoptosis in human H1975 cells assessed as necrotic cells at 3 uM after 48 hrs by Annexin V-FITC/7-AAD staining based flow cytometric method (reference value: 0.85 %); assay type: functional
[3] = system: NCI-H1975; test: Induction of apoptosis in human H1975 cells assessed as early apoptotic cells at 3 uM after 48 hrs by Annexin V-FITC/7-AAD staining based flow cytometric method (reference value: 6.50 %); assay type: functional
[4] = system: NCI-H1975; test: Induction of apoptosis in human H1975 cells assessed as necrotic cells at 0.3 uM after 48 hrs by Annexin V-FITC/7-AAD staining based flow cytometric method (reference value: 0.85 %); assay type: functional
[5] = system: A549; test: Induction of cell cycle arrest in human A549 cells assessed as accumulation in G0/G1 phase at 0.3 uM incubated for 24 hrs by […] propidium iodide staining based flow cytometry (reference value: 63.11 %); assay type: functional
[6] = system: NCI-H1975; test: Induction of cell cycle arrest in human H1975 cells assessed as accumulation in S phase at 0.3 uM incubated for 24 hrs by […] propidium iodide staining based flow cytometry (reference value: 14.13 %); assay type: functional
[7] = system: A549; test: Antiproliferative activity against human A549 cells assessed as inhibition of cell growth incubated for 72 hrs by CCK-8 assay; conditions: A549, 72 h
[8] = system: NCI-H1975; test: Induction of apoptosis in human H1975 cells assessed as late apoptotic cells at 0.3 uM after 48 hrs by Annexin V-FITC/7-AAD staining based flow cytometric method (reference value: 4.63 %); assay type: functional
[9] = system: A549; test: Induction of apoptosis in human A549 cells assessed as necrotic cells at 3 uM after 48 hrs by Annexin V-FITC/7-AAD staining based flow cytometric method (reference value: 0.70 %); assay type: functional
[10] = system: NCI-H1975; test: Induction of cell cycle arrest in human H1975 cells assessed as accumulation in G2/M phase at 0.3 uM incubated for 24 hrs by […] propidium iodide staining based flow cytometry (reference value: 21.00 %); assay type: functional
[11] = system: NCI-H1975; test: Induction of apoptosis in human H1975 cells assessed as necrotic cells at 1 uM after 48 hrs by Annexin V-FITC/7-AAD staining based flow cytometric method (reference value: 0.85 %); assay type: functional
[12] = system: NCI-H1975; test: Induction of apoptosis in human H1975 cells assessed as early apoptotic cells at 0.3 uM after 48 hrs by Annexin V-FITC/7-AAD staining based flow cytometric method (reference value: 6.50 %); assay type: functional
[13] = system: NCI-H1975; test: Antiproliferative activity against human H1975 cells assessed as inhibition of cell growth incubated for 72 hrs by CCK-8 assay; conditions: NCI-H1975, 72 h
[14] = system: A549; test: Induction of apoptosis in human A549 cells assessed as late apoptotic cells at 3 uM after 48 hrs by Annexin V-FITC/7-AAD staining based flow cytometric method (reference value: 2.94 %); assay type: functional
[15] = system: NCI-H1975; test: Induction of cell cycle arrest in human H1975 cells assessed as accumulation in G2/M phase at 1 uM incubated for 24 hrs by […] propidium iodide staining based flow cytometry (reference value: 21.00 %); assay type: functional
[16] = system: NCI-H1975; test: Induction of apoptosis in human H1975 cells assessed as viable cells at 1 uM after 48 hrs by Annexin V-FITC/7-AAD staining based flow cytometric method (reference value: 88.02 %); assay type: functional; conditions: read-out: Activity
[17] = system: A549; test: Induction of apoptosis in human A549 cells assessed as necrotic cells at 1 uM after 48 hrs by Annexin V-FITC/7-AAD staining based flow cytometric method (reference value: 0.70 %); assay type: functional
[18] = system: A549; test: Induction of cell cycle arrest in human A549 cells assessed as accumulation in S phase at 3 uM incubated for 24 hrs by […] propidium iodide staining based flow cytometry (reference value: 14.16 %); assay type: functional
[19] = system: NCI-H1975; test: Induction of cell cycle arrest in human H1975 cells assessed as accumulation in G2/M phase at 3 uM incubated for 24 hrs by […] propidium iodide staining based flow cytometry (reference value: 21.00 %); assay type: functional
[20] = system: A549; test: Induction of apoptosis in human A549 cells assessed as early apoptotic cells at 1 uM after 48 hrs by Annexin V-FITC/7-AAD staining based flow cytometric method (reference value: 3.26 %); assay type: functional
[21] = system: NCI-H1975; test: Induction of cell cycle arrest in human H1975 cells assessed as accumulation in G0/G1 phase at 0.3 uM incubated for 24 hrs by […] propidium iodide staining based flow cytometry (reference value: 62.86 %); assay type: functional
[22] = system: NCI-H1975; test: Induction of apoptosis in human H1975 cells assessed as late apoptotic cells at 3 uM after 48 hrs by Annexin V-FITC/7-AAD staining based flow cytometric method (reference value: 4.63 %); assay type: functional
[23] = system: A549; test: Induction of cell cycle arrest in human A549 cells assessed as accumulation in S phase at 0.3 uM incubated for 24 hrs by […] propidium iodide staining based flow cytometry (reference value: 14.16 %); assay type: functional
[24] = system: A549; test: Induction of cell cycle arrest in human A549 cells assessed as accumulation in G0/G1 phase at 3 uM incubated for 24 hrs by […] propidium iodide staining based flow cytometry (reference value: 63.11 %); assay type: functional
[25] = system: NCI-H1975; test: Induction of cell cycle arrest in human H1975 cells assessed as accumulation in S phase at 3 uM incubated for 24 hrs by […] propidium iodide staining based flow cytometry (reference value: 14.13 %); assay type: functional
[26] = system: NCI-H1975; test: Induction of apoptosis in human H1975 cells assessed as increase in ROS production incubated for 20 mins by DCFH-DA staining based flow cytometry analysis; assay type: functional, cell-based; conditions: dose microM 0.3-3, time 20.0 min
Summary of the method: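 At 20 min after compound treatment, cells washed in PBS and loaded with 10 μM DCFH-DA in phenol red-free DMEM for 30 min at 37 °C in the dark; washed three times with PBS; DCF fluorescence of ROS-positive cells measured by flow cytometry with excitation at 488 nm.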

`CN1c2c(ccc3cc4c(cc23)OCO4)-c2ccc3c(c2C1N1CCOCC1)OCO3` (stereo unspecified) was tested, and the Activity [1] was 10.59%, the Activity [2] was 4.59% and the Activity [3] was 3.11%. The Activity [4] was 0.98%, the Activity [5] was 64.85% and the Activity [6] was 14.07%. The IC50 [7] was 1.79 µM, the Activity [8] was 5.55% and the Activity [9] was 1.65%. It also gave an Activity [10] of 23.51%, an Activity [11] of 2.8% and an Activity [12] of 10.94%. It also gave an IC50 [13] of 1.16 µM, an Activity [14] of 93.73% and an Activity [15] of 19.67%. It also gave a viability at 1 µM [16] of 67.4%, an Activity [17] of 4.23% and an Activity [18] of 15.07%. It also gave an Activity [19] of 13.21%, an Activity [20] of 8.03% and an Activity [21] of 62.04%. For the same compound, the Activity [22] was 90.5%, the Activity [23] was 14.84% and the Activity [24] was 71.21%. The Activity [25] was 8.75% and the Activity [26] was “Dose-dependent effect”.
